From ChEMBL document CHEMBL4196006, “Aryl thiosemicarbazones for the treatment of trypanosomatidic infections” (Eur J Med Chem, 2018)
The source made the active and inactive calls. No cut-off for these calls is given here.

What was measured:
Trypanosoma brucei [1] = assay: Potentiation of methotrexate-induced antitrypanosomal activity against Trypanosoma brucei Lister 427 bloodstream form assessed as dose reduction index for compound at EC50 after 72 hrs by resazurin dye-based assay; format: functional
hERG (KCNH2) = hERG (KCNH2) (Homo sapiens, UniProt Q12809); assay: Inhibition of human ERG at 10 uM incubated for 2 hrs by fluorescence polarisation assay relative to control
[2] = target: T1, Pteridine reductase, putative (Trypanosoma brucei) (UniProt Q581W1); assay: Inhibition of Trypanosoma brucei PTR1 at 50 uM using H2B as substrate in presence of NADPH by photometric analysis relative to control
T1 sequence (whole entry): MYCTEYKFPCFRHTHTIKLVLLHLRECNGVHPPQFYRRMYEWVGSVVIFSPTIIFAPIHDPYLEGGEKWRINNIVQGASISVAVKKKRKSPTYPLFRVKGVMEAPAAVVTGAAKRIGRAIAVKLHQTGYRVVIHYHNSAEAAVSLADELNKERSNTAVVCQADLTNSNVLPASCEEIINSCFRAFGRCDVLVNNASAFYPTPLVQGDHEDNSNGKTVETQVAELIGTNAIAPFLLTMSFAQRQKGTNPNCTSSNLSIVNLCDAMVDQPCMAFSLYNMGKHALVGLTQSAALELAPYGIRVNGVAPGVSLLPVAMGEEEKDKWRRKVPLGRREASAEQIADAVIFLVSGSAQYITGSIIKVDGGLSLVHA

CYP2D6 = CYP2D6 (Homo sapiens, UniProt P10635); assay: Inhibition of human microsomal CYP2D6 expressed in baculovirus infected BTI-TN-5B1-4 cells at 10 uM incubated for 30 mins by luciferase assay relative to control; format: ADME
How it was run: (§1)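 CYP1A2, 2C9, 2C19, 2D6 and 3A4 in microsomes from baculovirus-infected insect cells, each with a P450-Glo luminogenic substrate. Inhibition read as loss of light; single-point at 10 μM, triplicate.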

CYP3A4 = CYP3A4 (Homo sapiens, UniProt P08684); assay: Inhibition of human microsomal CYP3A4 expressed in baculovirus infected BTI-TN-5B1-4 cells at 10 uM incubated for 30 mins by luciferase assay relative to control; format: ADME; how it was run: as §1
Trypanosoma brucei [3] = assay: Antitrypanosomal activity against Trypanosoma brucei Lister 427 bloodstream form after 72 hrs by SYBR Green assay; format: functional, organism-based; details: Lister 427, 72 h
Aurora kinase B = Aurora kinase B (Homo sapiens, UniProt Q96GD4); assay: Inhibition of recombinant full-length human aurora B kinase expressed in baculovirus system at 10 uM using MBP as substrate incubated for 45 mins by ADP-glo kinase assay; details: probe MBP
How it was run: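 Aurora B activity measured as ADP formation via coupled luciferase ADP-Glo luminescence; single-point at 10 μM, triplicate.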

Trypanosoma brucei [4] = assay: Antitrypanosomal activity against Trypanosoma brucei Lister 427 bloodstream form at 10 uM after 72 hrs by resazurin dye-based assay relative to control; format: functional
[5] = target: T2, Pteridine reductase 1 (Leishmania major) (UniProt Q01782); assay: Inhibition of Leishmania major PTR1 at 50 uM using H2B as substrate in presence of NADPH by photometric analysis relative to control
T2 sequence (whole entry): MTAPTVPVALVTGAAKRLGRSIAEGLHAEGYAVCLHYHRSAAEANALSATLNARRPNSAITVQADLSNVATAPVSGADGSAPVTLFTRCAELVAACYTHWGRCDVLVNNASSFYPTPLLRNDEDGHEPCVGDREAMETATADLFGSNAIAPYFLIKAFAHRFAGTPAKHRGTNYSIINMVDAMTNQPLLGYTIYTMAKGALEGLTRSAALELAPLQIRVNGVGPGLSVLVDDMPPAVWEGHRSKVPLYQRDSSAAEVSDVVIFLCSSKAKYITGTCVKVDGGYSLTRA

Trypanosoma brucei [6] = assay: Potentiation of methotrexate-induced antitrypanosomal activity against Trypanosoma brucei Lister 427 bloodstream form assessed as dose reduction index for methotrexate at EC50 after 72 hrs by resazurin dye-based assay; format: functional
Trypanosoma brucei [7] = assay: Potentiation of methotrexate-induced antitrypanosomal activity against Trypanosoma brucei Lister 427 bloodstream form at 10 uM after 72 hrs by resazurin dye-based assay; format: functional
Trypanosoma cruzi [8] = assay: Antitrypanosomal activity against Trypanosoma cruzi amastigote form infected in human U2OS cells assessed as parasite growth inhibition after 72 hrs; format: functional, organism-based
How it was run: (§2)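 U2OS monolayers grown for 24 h, then infected with tissue-derived trypomastigotes of T. cruzi Y strain. Compounds were added 24 h after infection at 50 μM (single-point) or in dose-response, with 72 h exposure. Plates were fixed, stained and analysed by high-content imaging; activity was normalized to infected and non-infected controls. Means of at least two experiments; benznidazole as reference.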

CYP2C9 = CYP2C9 (Homo sapiens, UniProt P11712); assay: Inhibition of human microsomal CYP2C9 expressed in baculovirus infected BTI-TN-5B1-4 cells at 10 uM incubated for 30 mins by luciferase assay relative to control; format: ADME; how it was run: as §1
Trypanosoma brucei [9] = assay: Potentiation of methotrexate-induced antitrypanosomal activity against Trypanosoma brucei Lister 427 bloodstream form assessed as combination index at EC50 after 72 hrs by resazurin dye-based assay; format: functional
[10] = Cytotoxicity against human 786-O cells assessed as inhibition of mitochondrial viability at 10 uM after 6 hrs by CMXRos staining based assay relative to control; format: cell-based, 786-0; details: read-out: INH
How it was run: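 Mitochondrial toxicity monitored by MitoTracker Red CMXRos uptake and high-content imaging; compound at 10 μM, triplicate.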

[11] = Selectivity index, ratio of CC50 for human A549 cells to EC50 for Trypanosoma brucei Lister 427 bloodstream form; format: toxicity; details: read-out: Ratio CC50/EC50
How it was run: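 Selectivity index = CC50 in the human host or cytotoxicity cell line divided by parasite EC50.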

Trypanosoma brucei [12] = assay: Potentiation of methotrexate-induced antitrypanosomal activity against Trypanosoma brucei Lister 427 bloodstream form at 10 uM after 72 hrs by resazurin dye-based assay relative to control; format: functional
[13] = Cytotoxicity against human WI38 cells assessed as growth inhibition at 10 uM after 48 hrs by CellTiter-Glo assay relative to control; values are per cent of control; details: WI38 cells
Trypanosoma brucei [14] = assay: Antitrypanosomal activity against Trypanosoma brucei Lister 427 bloodstream form after 72 hrs by resazurin dye-based assay; format: functional, organism-based; details: Lister 427, 72 h
Trypanosoma cruzi [15] = assay: Antitrypanosomal activity against Trypanosoma cruzi amastigote form infected in human U2OS cells assessed as parasite growth inhibition at 50 uM after 72 hrs relative to control; format: functional; details: read-out: GI; how it was run: as §2
[16] = Cytotoxicity against human U2OS cells assessed as viable cells at 50 uM after 72 hrs by MTT assay relative to control; format: cell-based; details: read-out: Activity
[17] = Cytotoxicity against human A549 cells assessed as growth inhibition at 10 uM after 48 hrs by CellTiter-Glo assay relative to control; values are per cent of control; details: A549 cells
Leishmania infantum = assay: Antileishmanial activity against Leishmania infantum amastigote form assessed as parasite growth inhibition at 50 uM after 72 hrs by steady-Glo reagent based assay relative to control; format: functional
How it was run: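 Intramacrophage L. infantum amastigotes in THP-1-derived macrophages, tested at 50 μM or in dose-response. Plates held 72 h at 37 °C, 5% CO2. Medium was replaced by PBS, macrophages lysed, and parasites read by Steady-Glo luminescence. High-content imaging gave host cell number, infection ratio (infected/total cells) and parasites per infected cell. Values are means of at least two independent experiments.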

Sequence of CYP2C9 (P11712 whole entry): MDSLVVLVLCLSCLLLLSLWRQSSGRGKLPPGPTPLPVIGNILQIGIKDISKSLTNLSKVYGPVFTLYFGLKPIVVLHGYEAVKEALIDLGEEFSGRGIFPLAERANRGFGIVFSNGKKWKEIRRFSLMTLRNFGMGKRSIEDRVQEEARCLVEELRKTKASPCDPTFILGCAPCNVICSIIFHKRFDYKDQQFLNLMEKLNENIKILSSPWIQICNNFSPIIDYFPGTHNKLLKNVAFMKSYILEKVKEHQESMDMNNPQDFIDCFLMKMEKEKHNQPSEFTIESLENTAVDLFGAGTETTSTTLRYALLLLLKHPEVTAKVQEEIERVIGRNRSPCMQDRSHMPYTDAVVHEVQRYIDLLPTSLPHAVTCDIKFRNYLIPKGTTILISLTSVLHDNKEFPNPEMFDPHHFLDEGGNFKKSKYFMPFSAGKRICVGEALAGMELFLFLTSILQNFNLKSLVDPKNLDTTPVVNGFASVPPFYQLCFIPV
Sequence of Aurora kinase B (Q96GD4 whole entry): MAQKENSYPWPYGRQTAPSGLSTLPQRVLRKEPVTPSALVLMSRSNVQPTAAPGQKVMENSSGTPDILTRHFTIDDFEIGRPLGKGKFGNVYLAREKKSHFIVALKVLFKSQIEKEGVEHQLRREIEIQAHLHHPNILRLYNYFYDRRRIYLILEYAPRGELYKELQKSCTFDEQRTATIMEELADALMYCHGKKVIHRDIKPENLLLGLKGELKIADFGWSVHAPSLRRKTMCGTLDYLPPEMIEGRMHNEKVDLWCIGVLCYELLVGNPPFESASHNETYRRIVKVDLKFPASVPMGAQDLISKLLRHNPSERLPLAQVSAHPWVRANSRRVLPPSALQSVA
Sequence of CYP2D6 (P10635 whole entry): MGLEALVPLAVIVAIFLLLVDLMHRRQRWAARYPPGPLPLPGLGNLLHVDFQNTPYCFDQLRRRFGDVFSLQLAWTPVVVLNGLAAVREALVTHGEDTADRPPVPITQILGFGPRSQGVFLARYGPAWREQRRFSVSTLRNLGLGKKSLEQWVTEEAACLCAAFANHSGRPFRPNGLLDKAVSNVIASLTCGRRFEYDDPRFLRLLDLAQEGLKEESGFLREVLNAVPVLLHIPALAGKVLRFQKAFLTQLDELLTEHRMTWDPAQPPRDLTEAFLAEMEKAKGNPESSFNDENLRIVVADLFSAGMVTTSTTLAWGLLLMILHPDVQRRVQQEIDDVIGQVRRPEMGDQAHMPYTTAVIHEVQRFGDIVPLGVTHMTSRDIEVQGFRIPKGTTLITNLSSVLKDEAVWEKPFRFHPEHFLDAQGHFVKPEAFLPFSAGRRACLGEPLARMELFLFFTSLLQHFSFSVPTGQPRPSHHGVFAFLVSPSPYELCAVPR
Sequence of hERG (KCNH2) (Q12809 whole entry): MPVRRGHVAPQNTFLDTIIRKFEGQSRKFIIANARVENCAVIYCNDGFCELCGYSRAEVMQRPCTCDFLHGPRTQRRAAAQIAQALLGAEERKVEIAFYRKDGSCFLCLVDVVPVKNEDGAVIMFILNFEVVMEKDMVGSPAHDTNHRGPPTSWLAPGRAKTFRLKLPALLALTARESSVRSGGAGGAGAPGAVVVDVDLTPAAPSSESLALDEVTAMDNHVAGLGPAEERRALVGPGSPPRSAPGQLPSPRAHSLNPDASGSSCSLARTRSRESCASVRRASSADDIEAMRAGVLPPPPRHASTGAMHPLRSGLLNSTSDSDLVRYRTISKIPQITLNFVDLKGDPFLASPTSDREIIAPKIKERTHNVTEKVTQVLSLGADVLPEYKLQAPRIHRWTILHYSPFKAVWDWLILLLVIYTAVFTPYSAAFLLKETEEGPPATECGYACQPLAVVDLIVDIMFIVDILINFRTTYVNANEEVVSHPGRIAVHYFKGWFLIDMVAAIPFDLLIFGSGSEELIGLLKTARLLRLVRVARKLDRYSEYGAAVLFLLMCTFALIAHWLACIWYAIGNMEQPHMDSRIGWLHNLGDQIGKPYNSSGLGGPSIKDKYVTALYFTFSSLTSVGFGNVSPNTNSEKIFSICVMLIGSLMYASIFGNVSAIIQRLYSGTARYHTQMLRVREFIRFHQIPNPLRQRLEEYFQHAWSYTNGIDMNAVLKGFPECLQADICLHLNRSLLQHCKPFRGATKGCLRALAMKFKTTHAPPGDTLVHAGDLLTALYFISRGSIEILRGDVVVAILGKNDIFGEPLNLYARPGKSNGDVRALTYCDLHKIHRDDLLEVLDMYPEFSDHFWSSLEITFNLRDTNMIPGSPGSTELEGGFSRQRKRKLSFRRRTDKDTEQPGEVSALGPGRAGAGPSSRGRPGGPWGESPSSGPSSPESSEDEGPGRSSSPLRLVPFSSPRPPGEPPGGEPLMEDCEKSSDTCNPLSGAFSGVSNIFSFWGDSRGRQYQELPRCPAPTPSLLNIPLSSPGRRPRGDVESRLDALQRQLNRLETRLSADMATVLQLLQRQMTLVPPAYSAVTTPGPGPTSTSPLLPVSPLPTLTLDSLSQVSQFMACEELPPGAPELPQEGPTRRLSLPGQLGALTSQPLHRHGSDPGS
Sequence of CYP3A4 (P08684 whole entry): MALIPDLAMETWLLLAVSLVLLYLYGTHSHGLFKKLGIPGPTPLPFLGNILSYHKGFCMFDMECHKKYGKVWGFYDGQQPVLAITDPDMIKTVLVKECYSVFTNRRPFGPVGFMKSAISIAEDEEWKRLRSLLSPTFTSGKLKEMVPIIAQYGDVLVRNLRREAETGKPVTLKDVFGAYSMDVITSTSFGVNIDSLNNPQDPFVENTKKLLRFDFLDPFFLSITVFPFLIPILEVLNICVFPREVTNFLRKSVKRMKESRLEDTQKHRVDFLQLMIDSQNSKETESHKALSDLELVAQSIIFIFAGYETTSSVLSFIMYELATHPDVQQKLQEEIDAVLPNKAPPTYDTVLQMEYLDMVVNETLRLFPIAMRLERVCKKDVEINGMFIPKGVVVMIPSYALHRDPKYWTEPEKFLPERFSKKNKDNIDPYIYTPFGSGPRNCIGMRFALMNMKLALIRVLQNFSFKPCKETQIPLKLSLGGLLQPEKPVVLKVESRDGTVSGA

Structure (SMILES)	Activity_index (Trypanosoma brucei [1])	inhibition at 2 h, 10 µM (hERG (KCNH2)) [%]	inhibition [2] [%]	inhibition at 0.5 h, 10 µM (CYP2D6) [%]	inhibition at 0.5 h, 10 µM (CYP3A4) [%]	EC50 (Trypanosoma brucei [3]) [µM]	inhibition at 0.75 h, 10 µM (Aurora kinase B) [%]	Activity (Trypanosoma brucei [4]) [%]	inhibition [5] [%]	Activity (Trypanosoma brucei [6])	PF (Trypanosoma brucei [7])	EC50 (Trypanosoma cruzi [8]) [µM]	inhibition at 0.5 h, 10 µM (CYP2C9) [%]	CI (Trypanosoma brucei [9])	cytotoxicity at 6 h, 10 µM [10] [%]	selectivity ratio [11]	Activity (Trypanosoma brucei [12]) [%]	cell growth (% of control) at 48 h, 10 µM [13] [%]	EC50 (Trypanosoma brucei [14]) [µM]	inhibition of growth at 50 µM (Trypanosoma cruzi [15]) [%]	other results
COc1ccc(-c2cccc(/C=N/NC(N)=S)c2)cc1OC	7.94	22.4	3.09	29.2	-2.53	7.45	-2.55	98.83	4.76	6.36	0.81	29.5	56.8	0.28	-13.1	7	99.67	106	4.72	82.4	viability at 72 h, 50 µM [16]: 26.7%; cell growth (% of control) at 48 h, 10 µM [17]: 90.5%; growth inhibition (GI) (Leishmania infantum): inactive
NC(=S)N/N=C/c1ccc(OCc2ccc(Cl)c(Cl)c2)cc1	3.84	2.4	0.36	39.3	10.6	2.31	-6.24	99.83	0.59	6.56	0.8	1.31	18.9	0.41	23.4	8	99.67	89.4	0.44	80.5	viability at 72 h, 50 µM [16]: 65.5%; cell growth (% of control) at 48 h, 10 µM [17]: 72.5%; inhibition of growth at 50 µM (Leishmania infantum; read-out: GI): 80.5%
